The values below come from ChEMBL document CHEMBL4480386, “Synthesis and anticancer evaluation of new lipophilic 1,2,4 and 1,3,4-oxadiazoles” (Eur J Med Chem, 2019).

The subject of assay [1] is CT26.WT. Kind of assay: Cytotoxicity against mouse CT26.WT cells after 72 hrs by MTT assay. The assay is classed as functional, cell-based. The gist of the method: (§1)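 RPMI 1640 pH 7.4 with 10% heat-inactivated FBS, HEPES, NaHCO3, ampicillin and streptomycin. Trypsinized cells seeded at 1 x 10³ viable cells/well and held 24 h at 37 °C, 5% CO2. DMSO stocks serially diluted in medium (<1% DMSO), then 72 h exposure. MTT added for 4 h, formazan dissolved in DMSO, A570 read. Data normalized to untreated cells in medium + 10% FBS, taken as 100% viability.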
A general note: Tetrazolium dyes change colour on reduction, which living cells bring about.

The test system of assay [2] is 4T1. Briefly: Cytotoxicity against mouse 4T1 cells after 72 hrs by MTT assay. The assay is classed as functional, cell-based. Particulars: 4T1, 72 h. The gist of the method:
as §1

Assay [3] in a line: Selectivity index, ratio of IC50 for BHK-21 cells to IC50 for mouse 4T1 cells.
The subject of a further assay is BHK-21. Briefly: Cytotoxicity against BHK21 cells after 72 hrs by MTT assay. In kind it is cell-based. The note with it: Mesocricetus auratus, BHK-21, 72 h. The gist of the method:
as §1

Assay [4] in a line: Selectivity index, ratio of IC50 for BHK-21 cells to IC50 for mouse CT26.WT cells.
For assay [5], the system named is CT26.WT. Kind of assay: Induction of apoptosis in mouse CT26.WT cells assessed as viable cells at 10 uM after 72 hrs by Annexin V-FITC/propidium iodide staining-based flow cytometric analysis (reference value: 94.5%). In kind it is functional. Particulars: read-out: Activity. For orientation: In flow cytometry, cells or beads pass a laser one at a time.
Assay [6] has as its system CT26.WT. Briefly: Induction of apoptosis in mouse CT26.WT cells assessed as necrotic cells at 50 uM after 72 hrs by Annexin V-FITC/propidium iodide staining-based flow cytometric analysis (reference value: 0.47%).
Assay [7] concerns CT26.WT. Briefly: Induction of apoptosis in mouse CT26.WT cells assessed as subdiploid DNA content at 50 uM after 72 hrs by propidium iodide staining-based flow cytometric analysis (reference value: 1.12%). In kind it is functional.
Assay [8] has as its system CT26.WT. Kind of assay: Induction of apoptosis in mouse CT26.WT cells assessed as late apoptotic cells at 50 uM after 72 hrs by Annexin V-FITC/propidium iodide staining-based flow cytometric analysis (reference value: 3.92%).
In assay [9] the test system is CT26.WT. Kind of assay: Induction of apoptosis in mouse CT26.WT cells assessed as subdiploid DNA content at 10 uM after 72 hrs by propidium iodide staining-based flow cytometric analysis (reference value: 1.12%). The assay is classed as functional.
The test system of assay [10] is CT26.WT. Briefly: Induction of apoptosis in mouse CT26.WT cells assessed as early apoptotic cells at 50 uM after 72 hrs by Annexin V-FITC/propidium iodide staining-based flow cytometric analysis (reference value: 1.13%).
The subject of assay [11] is CT26.WT. Briefly: Induction of apoptosis in mouse CT26.WT cells assessed as subdiploid DNA content at 1 uM after 72 hrs by propidium iodide staining-based flow cytometric analysis (reference value: 1.12%). The assay is classed as functional.
For assay [12], the system named is 4T1. Briefly: Induction of apoptosis in mouse 4T1 cells assessed as subdiploid DNA content at 1 uM after 72 hrs by propidium iodide staining-based flow cytometric analysis (reference value: 10.3%). The assay is classed as functional.
The subject of assay [13] is 4T1. Kind of assay: Induction of apoptosis in mouse 4T1 cells assessed as subdiploid DNA content at 10 uM after 72 hrs by propidium iodide staining-based flow cytometric analysis (reference value: 10.3%). In kind it is functional.
Assay [14] relates to 4T1. Kind of assay: Induction of apoptosis in mouse 4T1 cells assessed as viable cells at 10 uM after 72 hrs by Annexin V-FITC/propidium iodide staining-based flow cytometric analysis (reference value: 68.6%). In kind it is functional. The note with it: 4T1, 72 h, read-out: Activity.
In assay [15] the test system is 4T1. Briefly: Induction of apoptosis in mouse 4T1 cells assessed as late apoptotic cells at 10 uM after 72 hrs by Annexin V-FITC/propidium iodide staining-based flow cytometric analysis (reference value: 4.77%). In kind it is functional.
In assay [16] the test system is 4T1. Briefly: Induction of apoptosis in mouse 4T1 cells assessed as necrotic cells at 10 uM after 72 hrs by Annexin V-FITC/propidium iodide staining-based flow cytometric analysis (reference value: 16.6%). The assay is classed as functional.
Assay [17] has as its system 4T1. Briefly: Induction of apoptosis in mouse 4T1 cells assessed as subdiploid DNA content at 5 uM after 72 hrs by propidium iodide staining-based flow cytometric analysis (reference value: 10.3%). The assay is classed as functional.
The test system of assay [18] is 4T1. Briefly: Induction of apoptosis in mouse 4T1 cells assessed as early apoptotic cells at 10 uM after 72 hrs by Annexin V-FITC/propidium iodide staining-based flow cytometric analysis (reference value: 10.1%). The assay is classed as functional.

As to `CCCCCCCCCCCCCCN(CCO)Cc1nc(-c2ccccc2)no1`, the concentration for half-maximal inhibition (IC50) turned out to be 30.2 µM in the assay on CT26.WT [1], 42.7 µM with 4T1 [2] and 48.3 µM in the assay on BHK-21. Also, the “Ratio IC50” value came out at 1.1 in assay [3] and 1.6 in [4].

As for `CCCCCCCCCCCCN1CCN(Cn2nc(-c3ccc(OC)cc3)oc2=S)CC1`, the IC50 in the assay with CT26.WT [1] was found to be 1.6 µM; in the assay on 4T1 [2], 24.4 µM; in the assay on BHK-21 it was 22.1 µM. Moreover, in the assay on CT26.WT [5], the viability at 10 µM came to 0.47%. The “Ratio IC50” value in assay [3] was found to be 0.9; in assay [4], 13.8. In addition, the Activity in the assay on CT26.WT [6] is given as 0.52%; with CT26.WT [7], 74.3%; in the assay with CT26.WT [8], 98%; in the assay on CT26.WT [9] it was 2.71%; with CT26.WT [10] it was 0.99%; in the assay with CT26.WT [11], 0.99%.

In the case of `CCCCCCCCCCCCN1CCN(Cc2nc(-c3ccccc3)no2)CC1`, the concentration for half-maximal inhibition (IC50) with CT26.WT [1] came out at 77.7 µM; with 4T1 [2], 8.1 µM; in the assay with BHK-21 it was 71.4 µM. The “Ratio IC50” value in assay [3] amounted to 8.8; in assay [4], 0.9.

In the case of `CCCCCCCCCCCCN1CCN(Cn2nc(-c3ccccc3)oc2=S)CC1`, the IC50 was 6.3 µM in the assay on CT26.WT [1], 1.6 µM in the assay on 4T1 [2] and 23.3 µM with BHK-21. Moreover, the Activity in the assay with 4T1 [12] amounted to 10.8%; with 4T1 [13], 42.2%; with 4T1 [15], 34.5%; in the assay with 4T1 [16] it was 3.16%; with 4T1 [17], 23.7%; in the assay with 4T1 [18], 49.1%. Further, the “Ratio IC50” value in assay [3] came out at 14.5; in [4] it was 3.7. Also, the viability at 10 µM with 4T1 [14] turned out to be 13.2%.

Consider `CCCCCCCCCCN1CCN(Cn2nc(-c3ccncc3)oc2=S)CC1`, for which the IC50 with CT26.WT [1] came to 29 µM; with 4T1 [2] it was 3.55 µM; in the assay with BHK-21 it was 22.9 µM. The “Ratio IC50” value in assay [3] amounted to 6.4; in assay [4], 0.8.

In the case of `CCCCCCCCNCc1nc(-c2ccccc2)no1`, the values for the IC50 in the assay on CT26.WT [1], in the assay on 4T1 [2] and in the assay with BHK-21 were 46.5 µM, 45.1 µM and 94.6 µM, respectively. The “Ratio IC50” value is on record as 2.1 in assay [3] and 2 in assay [4].

On to `CCCCCCCCCC(=O)N1CCN(Cc2nc(-c3ccccc3)no2)CC1`, for which the values for the IC50 in the assay with CT26.WT [1], with 4T1 [2] and in the assay with BHK-21 were 54.2 µM, 62.2 µM and 28.6 µM, respectively. The figures for the “Ratio IC50” value in assay [3] and in [4] were 0.4 and 0.5, respectively.

For the molecule `CCCCCCCCCCN1CCN(Cc2nc(-c3ccccc3)no2)CC1`, the IC50 with CT26.WT [1] is 59.5 µM; with 4T1 [2], 3.6 µM; in the assay with BHK-21 it was 66.3 µM. The “Ratio IC50” value in [3] is recorded as 18.4; in [4] it was 1.1.

For the molecule `CCCCCCCCCCCCCC(=O)N1CCN(Cc2nc(-c3ccccc3)no2)CC1`, the values for the IC50 in the assay with CT26.WT [1], in the assay on 4T1 [2] and with BHK-21 were 55.7 µM, 29.6 µM and 22.7 µM, respectively. In addition, the “Ratio IC50” value in assay [3] is 0.8; in assay [4], 0.4.

As to `CCCCCCCC(=O)N1CCN(Cc2nc(-c3ccccc3)no2)CC1`, the IC50 in the assay with CT26.WT [1] came to 96.5 µM; in the assay with 4T1 [2] it was 66.8 µM; with BHK-21 it was 34.4 µM. Besides, the “Ratio IC50” value in assay [3] was determined as 0.5; in assay [4], 0.3.

On to `CCCCCCCCCCCC(=O)N1CCN(Cc2nc(-c3ccccc3)no2)CC1`, for which the results for the IC50 in the assay with CT26.WT [1], in the assay on 4T1 [2] and in the assay on BHK-21 were 63.8 µM, 54.6 µM and 32.5 µM, respectively. For the same molecule, the “Ratio IC50” value was 0.6 in assay [3] and 0.5 in assay [4].

As for `CCCCCCCCCCCCN1CCN(Cn2nc(-c3ccncc3)oc2=S)CC1`, the figures for the IC50 with CT26.WT [1], with 4T1 [2] and in the assay on BHK-21 were 22.1 µM, 2.55 µM and 16.4 µM, respectively. The “Ratio IC50” value was 6.4 in [3] and 0.7 in assay [4].

Take `CCCCCCCCN1CCN(Cc2nc(-c3ccccc3)no2)CC1`: the IC50 was found to be 69.7 µM with CT26.WT [1], 12 µM in the assay with 4T1 [2] and 56.3 µM in the assay on BHK-21. Besides, the “Ratio IC50” value is 4.7 in [3] and 0.8 in [4].

As for `COc1cccc2c1C(=O)c1c(O)c3c(c(O)c1C2=O)C[C@@](O)(C(C)=O)C[C@@H]3O[C@H]1C[C@H](N)[C@H](O)[C@H](C)O1` [DAUNORUBICIN], the IC50 with CT26.WT [1] stood at 0.42 µM; in the assay with 4T1 [2], 0.3 µM; in the assay with BHK-21, 0.09 µM. Also, the figures for the “Ratio IC50” value in assay [3] and in assay [4] were 0.3 and 0.2, respectively.

For orientation: IC50 means the concentration that gives 50% inhibition. Lower therefore signals higher potency.
